Test system: HT-29
Experiment: Growth inhibition of human HT-29 cell
Type: functional, cell-based
Procedure, shortened: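 Human colon carcinoma HT-29 cells (Apc-null, wild-type β-catenin) incubated with varying concentrations of each compound for 3 days at 37°C; growth inhibition measured.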

IC50: 3.7 µM
Compound: N#Cc1ccc(/C=C/C(=O)c2ccccc2)cc1

From ChEMBL document CHEMBL1287738, “Synthesis and biological evaluation of retinoid-chalcones as inhibitors of colon cancer cell growth” (Bioorg Med Chem Lett, 2010)
